Calls of active or inactive are those of the source. The calls are words filed in the database; no cut-off is given here.
Assays:
[1] = Cytotoxicity against human PBMC cells assessed as reduction in cell viability at 100 uM incubated for 24 hrs by Cell-titer glo Luminescent assay relative to control; type: cell-based
In short: (§1)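 Cells (Raji, RAW 264.7 or donor PBMCs) plated at 1 × 10⁴ per well in medium with 10% FBS. Treated for 24 h at 37 °C, 5% CO₂ with 100, 50, 25, 12.5, 6.25 or 3.125 μM compound, or buffer containing 0.2% DMSO. Viability read by CellTiter-Glo luminescence; killing rate = (1 − RLU compound/RLU control) × 100%; triplicate, mean ± SEM.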

[2] = Cytotoxicity against human PBMC cells assessed as reduction in cell viability incubated for 24 hrs by Cell-titer glo Luminescent assay; type: cell-based; settings: dose 3.125-100 µM; in short: as §1
RAW264.7 [3] = assay: Cytotoxicity against mouse RAW264.7 cells assessed as reduction in cell viability incubated for 24 hrs by Cell-titer glo Luminescent assay; type: cell-based; settings: RAW264.7, 24 h; in short: as §1
[4] = Cytotoxicity against human PBMC cells assessed as reduction in cell viability at 6.3 uM incubated for 24 hrs by Cell-titer glo Luminescent assay; type: cell-based; in short: as §1
Raji [5] = assay: Cytotoxicity against human Raji cells assessed as reduction in cell viability incubated for 24 hrs by Cell-titer glo Luminescent assay; type: cell-based; in short: as §1
[6] = biological target: T1, Programmed cell death 1 ligand 1 (Homo sapiens, UniProt Q9NZQ7); assay: Binding affinity to human PD-L1 expressed in CHOK1 cells assessed as inhibition of PD1/PDL1 protein-protein interaction at 500 nM incubated for 30 mins by flow cytometry analysis; type: cell-based; settings: CHO-K1
In short: (§2)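 CHO-K1-hPD-L1 cells, 5 × 10⁵ per tube in PBS with 2% FBS, incubated with hPD-1/Fc (10 μg/mL final) at 4 °C for 30 min. Compound added at 500 nM final and incubated a further 30 min at 4 °C, then stained with APC anti-human IgG Fc. Percentage of hPD-1-bound cells read by flow cytometry. Blocking efficacy calculated against a no-inhibitor positive control and parental CHO-K1 negative control.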

[7] = Acute toxicity in C57BL/6J mouse xenografted with MC38 cells assessed as mortality at 15 mg/kg, ip QD for 3 week; type: organism-based; settings: in vivo, 504 h, time 3 weeks
[8] = biological target: T1, Programmed cell death 1 ligand 1; assay: Binding affinity to biotinylated human AVI-PD-L1 assessed as association constant by biolayer interferometry
In short: (§3)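 Biotinylated human PD-L1/AVI at 10 μg/mL loaded on streptavidin biosensors for 300 s, then baselined. Association with compound at 20 to 0.3125 nM plus 0 nM for 180 s, then dissociation in buffer for 300 s. Data globally fitted to a 1:1 model to give ka and kdis; apparent affinity taken as their ratio.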

[9] = Cytotoxicity against human PBMC cells assessed as reduction in cell viability up to 100 uM incubated for 24 hrs by Cell-titer glo Luminescent assay; type: cell-based; in short: as §1
[10] = Plasma concentration in male Sprague-Dawley rat at 15 mg/kg, po measured up to 24 hrs by LC-MS/MS analysis; type: ADME, organism-based
In short: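 Male Sprague Dawley rats (n = 6, 6−8 weeks, 200−300 g) given a single 15 mg/kg oral dose in 25% MPD/10% RH40/65% water. Blood sampled at 0.25, 0.5, 1, 2, 4, 8, 24 h into EDTA-K2 and spun to plasma; LC−MS/MS analysis, quantifiable limit 0.5 ng/mL.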

[11] = Dose normalized AUClast in male Sprague-Dawley rat at 4 mg/kg, iv measured up to 24 hrs by LC-MS/MS analysis; type: ADME, organism-based; settings: in vivo
In short: (§4)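 Male Sprague Dawley rats (n = 6, 6−8 weeks, 200−300 g), single 4 mg/kg iv dose in 25% MPD/10% RH40/65% water, freshly prepared. About 0.2 mL blood drawn at 0.08, 0.25, 0.5, 1, 2, 4, 8, 24 h into EDTA-K2, centrifuged 4000g 5 min at 4 °C; plasma assayed by LC−MS/MS; noncompartmental parameters reported as mean ± SD.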

[12] = biological target: T1, Programmed cell death 1 ligand 1; assay: Binding affinity to biotinylated human AVI-PD-L1 by biolayer interferometry; in short: as §3
[13] = biological target: T1, Programmed cell death 1 ligand 1; assay: Binding affinity to biotinylated human AVI-PD-L1 assessed as dissociation rate constant by biolayer interferometry
[14] = Acute toxicity in C57BL/6J mouse xenografted with MC38 cells assessed as behavior changes at 15 mg/kg, ip QD for 3 week; type: organism-based; settings: in vivo, 504 h, time 3 weeks
[15] = Initial plasma concentration in male Sprague-Dawley rat plasma at 4 mg/kg, iv measured up to 24 hrs by LC-MS/MS analysis; type: ADME, organism-based; in short: as §4
[16] = biological target: T1, Programmed cell death 1 ligand 1; assay: Inhibition of human PD-L1 cocultured in PBMC cells assessed as inhibition of PD1/PDL1 interaction mediated increase in IFN-gamma secretion at 0.1 uM incubated for 72 hrs by ELISA relative to control; type: cell-based
In short: (§5)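 Healthy-donor PBMCs, 1 × 10⁵ per well in RPMI 1640 with 10% FBS, stimulated with anti-CD3/anti-CD28 (1:1, 0.8 μg/mL final) plus PD-L1/Fc at 10 μg/mL final. Compound added at 0.1 or 1 μM final and cocultured 72 h at 37 °C, 5% CO₂. Supernatant IFN-γ measured by ELISA; quadruplicate, mean ± SEM.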

Raji [17] = assay: Cytotoxicity against human Raji cells assessed as reduction in cell viability at 3.125 uM incubated for 24 hrs by Cell-titer glo Luminescent assay; type: cell-based; in short: as §1
RAW264.7 [18] = assay: Cytotoxicity against mouse RAW264.7 cells assessed as reduction in cell viability at 3.125 to 100 uM incubated for 24 hrs by Cell-titer glo Luminescent assay; type: cell-based; settings: raw264.7, 24 h, dose 3.125-100 µM; in short: as §1
[19] = Acute toxicity in C57BL/6J mouse xenografted with MC38 cells assessed as change in body weight at 15 mg/kg, ip QD for 3 week; type: organism-based; settings: in vivo, 504 h, time 3 weeks
In short: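 Female PD-1-humanized C57BL/6J-Pdcd1^{em1(hPDCD1)/Smoc} mice, six weeks old, were acclimated 1 week. They were given 1 × 10⁶ MC38 cells (mouse PD-L1 knockout, human PD-L1 knock-in) s.c. near the hind-leg groin. Mice were randomised at 50−150 mm³ tumour volume (6 per group) and dosed 15 mg/kg ip once daily for 3 weeks. Vehicle was 0.8% DMSO/7.5% RH40 in saline. Body weight was measured twice weekly.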

[20] = Volume of distribution at steady state in male Sprague-Dawley rat at 4 mg/kg, iv measured up to 24 hrs by LC-MS/MS analysis; type: ADME, organism-based; settings: in vivo, read-out: Vdss; in short: as §4
[21] = biological target: T1, Programmed cell death 1 ligand 1; assay: Inhibition of human PD-L1 cocultured in PBMC cells assessed as inhibition of PD1/PDL1 interaction mediated increase in IFN-gamma secretion at 1 uM incubated for 72 hrs by ELISA relative to control; type: cell-based; in short: as §5
[22] = Clearance in male Sprague-Dawley rat at 4 mg/kg, iv measured up to 24 hrs by LC-MS/MS analysis; type: ADME, organism-based; settings: in vivo; in short: as §4
[23] = Half-life in male Sprague-Dawley rat at 4 mg/kg, iv measured up to 24 hrs by LC-MS/MS analysis; type: ADME, organism-based; settings: in vivo; in short: as §4
[24] = AUClast in male Sprague-Dawley rat at 4 mg/kg, iv measured up to 24 hrs by LC-MS/MS analysis; type: ADME, organism-based; set-up: route intravenous, dose 4 mg/kg, time <=24; settings: in vivo; in short: as §4
[25] = MRT (0 to infinity) in male Sprague-Dawley rat at 4 mg/kg, iv measured up to 24 hrs by LC-MS/MS analysis; type: ADME, organism-based; settings: in vivo; in short: as §4
[26] = AUC (extrapolated) in male Sprague-Dawley rat at 4 mg/kg, iv measured up to 24 hrs by LC-MS/MS analysis; type: ADME, organism-based; settings: in vivo; in short: as §4
MC-38 = assay: Antitumor activity against mouse MC38 cells xenografted in PD-L1 knockout/PD1 knock-in C57BL/6J mouse assessed as tumor growth inhibition at 15 mg/kg, ip QD for 3 weeks measured after day 21; type: functional; set-up: scale not given: the % may be the effect or the level left
[27] = biological target: T1, Programmed cell death 1 ligand 1; assay: Binding affinity to human PD-L1 expressed in CHOK1 cells assessed as inhibition of PD1/PDL1 protein-protein interaction at 500 nM incubated for 30 mins by flow cytometry analysis relative to control; type: cell-based; settings: CHO-K1; in short: as §2
[28] = AUC (0 to infinity) in male Sprague-Dawley rat plasma at 4 mg/kg, iv measured up to 24 hrs by LC-MS/MS analysis; type: ADME, organism-based; set-up: route intravenous, dose 4 mg/kg, time <=24; in short: as §4

T1 sequence (Q9NZQ7 whole entry): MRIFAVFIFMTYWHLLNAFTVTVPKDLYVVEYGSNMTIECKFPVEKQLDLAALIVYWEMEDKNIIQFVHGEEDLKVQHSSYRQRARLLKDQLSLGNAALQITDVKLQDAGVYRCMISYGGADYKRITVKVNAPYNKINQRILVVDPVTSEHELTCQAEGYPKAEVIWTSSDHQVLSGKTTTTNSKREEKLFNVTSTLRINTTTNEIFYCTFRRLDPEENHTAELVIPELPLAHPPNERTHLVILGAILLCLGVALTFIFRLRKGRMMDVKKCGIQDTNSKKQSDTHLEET

Q: For `COc1nc(NCc2cccc(-c3ccccc3)c2C)ccc1CNCCNC(C)=O`, which Activity [1] is on record?
A: Its Activity is 100%.

Q: What about the Activity [2] of the same compound?
A: The Activity was “Toxic”.

Q: What about the EC50 (RAW264.7 [3]) of the same compound?
A: Its EC50 is 6.97 µM.

Q: And the Activity [4]?
A: Its Activity is “Non-Toxic”.

Q: And the EC50 (Raji [5])?
A: The EC50 was 13.8 µM.

Q: With `Cc1cc(CN[C@H](CO)C(=O)O)c(OCc2cncc(C#N)c2)cc1NCc1cccc(-c2ccccc2)c1C` as the compound, how does the Activity [6] read?
A: The Activity was “Active”.

Q: And the Activity [7]?
A: Its Activity is “Non-Toxic”.

Q: And the association rate constant (kon) [8]?
A: The association rate constant (kon) was 2.17 10^6/M/s.

Q: What about the Activity [9] of the same compound?
A: Its Activity is “Non-Toxic”.

Q: What about the concentration at 24 h [10] of the same compound?
A: Its concentration at 24 h is 0.5 ng/mL.

Q: What about the AUClast/dose [11] of the same compound?
A: The AUClast/dose was 226 ng·kg·h/mL/mg.

Q: And the Dissociation constant (KD) [12]?
A: Its Dissociation constant (KD) is 1.62 10^-11M.

Q: What about the koff [13] of the same compound?
A: The koff was 3.53 10^-5/s.

Q: And the Activity [14]?
A: Its Activity is “Non-Toxic”.

Q: And the C0 at 24 h [15]?
A: Its C0 at 24 h is 4370 ng/mL.

Q: And the inhibition [16]?
A: The inhibition was 72.9%.

Q: What about the Activity (Raji [17]) of the same compound?
A: The Activity was “Non-Toxic”.

Q: And the Activity (RAW264.7 [18])?
A: The Activity was “Non-Toxic”.

Q: And the Activity [19]?
A: The Activity was “Non-Toxic”.

Q: And the Vd [20]?
A: Its Vd is 2.17 L/kg.

Q: And the Activity [4]?
A: Its Activity is “Non-Toxic”.

Q: What about the inhibition [21] of the same compound?
A: Its inhibition is 56.8%.

Q: What about the clearance [22] of the same compound?
A: The clearance was 74.5 mL/min/kg.

Q: And the half-life [23]?
A: The half-life was 82.8 min.

Q: What about the AUC(0-t) at 24 h [24] of the same compound?
A: The AUC(0-t) at 24 h was 905 ng·h/mL.

Q: What about the MRT inf [25] of the same compound?
A: Its MRT inf is 29.2 min.

Q: And the “%AUCextra” value [26]?
A: Its value is 0.283%.

Q: And the Activity (MC-38)?
A: Its Activity is 61.7%.

Q: What about the Efficacy [27] of the same compound?
A: Its Efficacy is 97.5%.

Q: And the AUC(0-inf) [28]?
A: Its AUC(0-inf) is 908 ng·h/mL.
